# Assay results gathered from unrelated publications.
# ALK: ALK tyrosine kinase receptor (ALK, Homo sapiens, UniProt Q9UM73)
SMILES,target,effect on,mode,method,tested at,measurement,value
C#Cc1n[nH]c2c(-c3cn(C(C)c4ccccn4)c(=O)[nH]c3=O)cc(F)cc12 (stereo not drawn),ALK,enzyme activity,inhibitor,,1 µM,inhibition,11.2%
CC(C)(C)c1cc(C=C(C#N)C#N)cc(Br)c1O,ALK,enzyme activity,inhibitor,,0.5 µM,remaining activity,97.9%
Cn1cncc1[C@](O)(COc1ccc(C#N)cc1-c1ccc(OC(F)(F)F)cc1)c1ccc(C#N)cc1,"ALK tyrosine kinase receptor (ALK, Homo sapiens, UniProt Q9UM73, C1156Y)",cell-free assay,,competition with immobilised ligand,1 µM,remaining binding,92%
O=c1[nH]c2ccccc2n1C1CCN(Cc2ccc(-c3[nH]c4cc5ncnc5cc4nc3-c3ccccc3)cc2)CC1,ALK,cell-free assay,,,0.5 µM,remaining signal,106%
Nc1ncc(-c2nc(N3CCOCC3)nc(N3CCOCC3)n2)c(C(F)F)n1,"ALK tyrosine kinase receptor (ALK, Homo sapiens, UniProt Q9UM73, L1196M)",cell-free assay,,competition with immobilised ligand,10 µM,remaining binding,44%
Cc1nn(C)cc1-c1nc2c(N3CCN(Cc4ccc(Cl)cc4)CC3)c(Cl)cnc2[nH]1,ALK,binding,,competition with immobilised ligand,1 µM,remaining binding,100%
COc1cc(Nc2ncc(F)c(Nc3ccc4c(n3)NC(=O)C(C)(C)O4)n2)cc(OC)c1OC,ALK,binding,,competition with immobilised ligand,10 µM,inhibition,99%
C#Cc1n[nH]c2c(-c3cn([C@@H](C)c4ccccc4)c(=O)[nH]c3=O)cc(F)cc12,ALK,enzyme activity,inhibitor,,0.1 µM,inhibition,7.7%
COc1ncccc1-c1cnn2ccc(N3CCN(C(=O)OC(C)C)CC3)nc12,ALK,binding,,competition with immobilised ligand,1 µM,remaining binding,100%
